Source: the RNAGym collection of RNA variant scans (doi:10.1126/science.aae0568)
Fewer inactive variants are shown than the library holds.

B1: tRNA (parent)
chain: GUUCCGUUGGCGUAAUGGUAACGCGUCUCCCUCCUAAGGAGAAGACUGCGGGUUCGAGUCCCGUACGGAACG

Variants of: B1
Assay: yeast fitness relative to wild type (ratio to wild type); higher = fitter; tRNA-Arg(CCU), competitive growth, 37 C, YPD
How it was run: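 Changes in genotype frequencies gave Darwinian fitness relative to wild type. Frequencies were read by 100-nucleotide paired-end sequencing of gene amplicons before and after pooled Saccharomyces cerevisiae strains, carrying tRNA-Arg(CCU) gene variants at the native locus, were competed in YPD at 37°C for 24 hours in six replicates. A genotype was kept only with ≥ 100 starting reads, and estimates < 0.5 were set to 0.5.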

| Variant | yeast fitness |
| --- | --- |
| U2C | 1 |
| U2A | 0.988 |
| U2C A20U C62U | 0.571 |
| U2C A14G C29A C33G C66A | ≤ 0.5 |
| U2A C24U U47C C60U | ≤ 0.5 |
| U2A A14C C30U C34G G58C | ≤ 0.5 |
| U2A A21G C24A | ≤ 0.5 |
| U2A C11G C34G U64G | ≤ 0.5 |
| U2A G9C G50A U64A | ≤ 0.5 |
| U2A C11A A14G C29U G68U | 0.564 |
| U2A C66G | 0.715 |
| U2A C66U | 0.739 |
| U2A G9A A70C | 0.568 |
| U2A C22G C62U G63C | ≤ 0.5 |
| U2A A21G C27U | 0.693 |
| U2A C4U | 0.965 |
| U2A G39C A70G | ≤ 0.5 |
| U2A U3G C34U | ≤ 0.5 |
| U2A U16G C66A | 0.625 |
| U2A G10A A20U C22G G44C C61G | 0.502 |
| U2A C31U A37U | ≤ 0.5 |
| U2C A14C U19A | 0.595 |
| U2A G48A A57U A65U C66A | ≤ 0.5 |
| U2A C11G A42U | ≤ 0.5 |

| Variant | yeast fitness |
| --- | --- |
| U2A C24G A43U C46U | 0.542 |
| U2A C31A | 0.815 |
| U2A C31G | 0.864 |
| U2A C31U | 0.921 |
| U2C A15C U19C C22G U59C C60G | ≤ 0.5 |
| U2A C11U A69U | 0.648 |
| U2C A40G U54A | ≤ 0.5 |
| U2A C11U U19G A42U G48A | ≤ 0.5 |
| U2A G41A | 0.773 |
| U2A G67U | 0.824 |
| U2C A40C G52C G67A | 0.56 |
| U2A U16G A43C U54G | ≤ 0.5 |
| U2A C24G A37C C66U | ≤ 0.5 |
| U2C A14U U47A C61G A70G | ≤ 0.5 |
| U2C A20C G68A | 0.614 |
| U2A U28A C55G | ≤ 0.5 |
| U2A C24U A45U G67A | ≤ 0.5 |
| U2A C5A C31A A43G A45C | ≤ 0.5 |
| U2A G48A | 0.978 |
| U2A A43C C49U | 0.602 |
| U2A A45G | 1.09 |
| U2A A45U | 0.863 |
| U2A C31A A40U U53G G56C C62G | ≤ 0.5 |
| U2A G9A C33A G68A | ≤ 0.5 |

| Variant | yeast fitness |
| --- | --- |
| U2C A15C C29U | ≤ 0.5 |
| U2A G9A A37G G58A | ≤ 0.5 |
| U2A A21G C46G U54C | ≤ 0.5 |
| U2A A20U | 0.732 |
| U2A U8A C33U A43U | ≤ 0.5 |
| U2A U28C G39A G68A | ≤ 0.5 |
| U2C A21U U54G | ≤ 0.5 |
| U2A G25A U32C | 0.903 |
| U2A U3G A36U | ≤ 0.5 |
| U2A G56A | 0.898 |
| U2A C55A | 0.714 |
| U2A C55U | 0.661 |
| U2A G41C U59A C61A C66U G68C | ≤ 0.5 |
| U2A A15G C24U U54C | 0.726 |
| U2A U28A A37C C66U | ≤ 0.5 |
| U2C A40C A42U C49G C66G | ≤ 0.5 |
| U2A C11G C34U A42U C49G | 0.788 |
| U2C A14U G18C C33G G52A | ≤ 0.5 |
| U2A C5G U64A | ≤ 0.5 |
| U2A C5A C66U | ≤ 0.5 |
| U2C A40C G52C | 0.528 |
| U2A C29A A42G C49U U54A C60G G68A | ≤ 0.5 |
| U2A A15U C49G | ≤ 0.5 |
| U2C A40U G50A | 0.571 |

| Variant | yeast fitness |
| --- | --- |
| U2A G23C C27U C31G A42C C61U | ≤ 0.5 |
| U2C A20U U28A G67U | 0.579 |
| U2A U28C | 0.835 |
| U2A U3C G18C A69U | ≤ 0.5 |
| U2C A20U | 0.91 |
| U2A U19G A65U | 0.644 |
| U2A G12C C34G A65U | ≤ 0.5 |
| U2A C11G A21G A65U | ≤ 0.5 |
| U2A U16A G56C A57G | ≤ 0.5 |
| U2A C34G A36G A43U | ≤ 0.5 |
| U2A G6C C29A U59G | 0.603 |
| U2A A69C | 0.959 |
| U2A A69U | 0.874 |
| U2A U16G G18C | 0.614 |
| U2A U3C G6A U26C G56A | ≤ 0.5 |
| U2A U16C U28A G50A | ≤ 0.5 |
| U2A U3C C24G C33G C66U | ≤ 0.5 |
| U2A C5U A42G C46G G56C C61A | ≤ 0.5 |
| U2A U3C G18C C29G U54A | ≤ 0.5 |
| U2A A14C A36G C66U | 0.639 |
| U2A U13G U28A A36U G56A C62G U64G | ≤ 0.5 |
| U2A C49U C62U | 0.522 |
| U2C A21U C30U | ≤ 0.5 |
| U2A A20C C62U C66G | ≤ 0.5 |

| Variant | yeast fitness |
| --- | --- |
| U2A G38C A40C C49U | 0.527 |
| U2A C5G C24U C30G G68A | ≤ 0.5 |
| U2A C5U A65U A69U | 0.614 |
| U2A G25A A70U | 0.695 |
| U2A G6A U16C U28A G50A | ≤ 0.5 |
| U2A A21G G44C U59G | ≤ 0.5 |
| U2A U16A C55G C60A | ≤ 0.5 |
| U2C A14C G39A A57U | ≤ 0.5 |
| U2A G9C U13A A15G C33A A37U G50C C61U | 0.58 |
| U2A C4U U8G C31A G44C A65G | ≤ 0.5 |
| U2A C46A | 1.03 |
| U2A C46U | 1.06 |
| U2A U19C | 0.867 |
| U2A C4G C55A C61G | ≤ 0.5 |
| U2A G6C A37U | ≤ 0.5 |
| U2A A20U C34A C61U | ≤ 0.5 |
| U2A C11G U35G U47A G48A A65U | ≤ 0.5 |
| U2C A14G G18A U32A G44A A65C | 0.539 |
| U2A U13G U28A A36U A45U A57G | 0.59 |
| U2A A20G G44A | 0.531 |
| U2A A20C A37G G52A U53A | ≤ 0.5 |
| U2A C4U U28A C30U | 0.56 |
| U2A U13A A20C G44C C66U | ≤ 0.5 |
| U2A U26A | 1.06 |

| Variant | yeast fitness |
| --- | --- |
| U2A C27G | 0.764 |
| U2A A37C | 0.833 |
| U2A A37U | 0.689 |
| U2A A40G A43U A45C A57G A65C | ≤ 0.5 |
| U2A U64C | 0.938 |
| U2A C5G G63C G67C A69U | ≤ 0.5 |
| U2A C11G C31G | 0.6 |
| U2A C5G A40G | 0.564 |
| U2C A15C C60A | ≤ 0.5 |
| U2A U16C A45C | 0.651 |
| U2A C11A G38C C60A C66U | ≤ 0.5 |
| U2A U7A U54A | ≤ 0.5 |
| U2A G25C A70G | 0.568 |
| U2A C5U G6A G39C C60A | ≤ 0.5 |
| U2A U26C C55U | ≤ 0.5 |
| U2A G38C | 0.635 |
| U2A U47G C66U | ≤ 0.5 |
| U2A A36G | 0.985 |
| U2A U16C C30A A43C | ≤ 0.5 |
| U2A C5A G48C C55G C66A | ≤ 0.5 |
| U2A U7C G41A A42C G50C A70G | ≤ 0.5 |
| U2A C5A U64G C66U | ≤ 0.5 |
| U2A C31G G39C A42G C49U C60G | ≤ 0.5 |
| U2A C46U A65G | 0.592 |

| Variant | yeast fitness |
| --- | --- |
| U2A C5A G9C U16C G25C G68C | 0.586 |
| U2A U28C C49U C62G | ≤ 0.5 |
| U2A C30U A42G C60G C62G A65G C66U | ≤ 0.5 |
| U2A G18C | 0.592 |
| U2C A14C U35C | ≤ 0.5 |
| U2A A20C G68A | 0.719 |
| U2A U8A C34A A65U | ≤ 0.5 |
| U2A C31G A65G | 0.642 |
| U2A C11G U19C | ≤ 0.5 |
| U2A C61U A70G | 0.571 |
| U2C A37G C49G A57U G68C A70G | ≤ 0.5 |
| U2A U16C C30A G56A G68C | 0.541 |
| U2A A20G G58C | 0.973 |
| U2A A21G G39C A69C | ≤ 0.5 |
| U2A G50C C55G C62G | ≤ 0.5 |
| U2A U19A A20C G25A U26A | ≤ 0.5 |
| U2A C11G C27G U54A | ≤ 0.5 |
| U2A U7A | 0.666 |
| U2A G9A C49A | ≤ 0.5 |
| U2A G9A A20C C24U | ≤ 0.5 |
| U2A C5U G38A C55A | ≤ 0.5 |
| U2A U3A G63C | ≤ 0.5 |
| U2A C11G C31U A36G | 0.646 |
